How the values were obtained:
[1] = system: Pectobacterium atrosepticum; assay: Activity of Erwinia carotovora subsp. atroseptica DSM 30184 beta-lactamase CAR-1
Procedure, shortened: (§1)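 Recombinant CAR-1, expressed in E. coli BL21(DE3)/pET9-CAR-1 and purified by DEAE-Sepharose then Mono Q chromatography in Zn-containing buffers. Enzyme was diluted in HZN buffer (50 mM HEPES-NaOH pH 7.5, 50 µM ZnSO4) with 20 µg/ml BSA and used at 1.9–3,800 nM.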

[2] = system: Pectobacterium atrosepticum; assay: Ratio of Kcat to Km for Erwinia carotovora subsp. atroseptica DSM 30184 beta-Lactamase CAR-1; procedure, shortened: as §1
Bradyrhizobium japonicum = assay: Ratio of Kcat to Km for Bradyrhizobium japonicum beta-Lactamase BJP-1

In the case of `CC1(C)S[C@@H]2[C@H](NC(=O)[C@H](C(=O)O)c3ccsc3)C(=O)N2[C@H]1C(=O)O`, the Km [1] is reported as 640 µM, the kcat [1] is reported as 9 s⁻¹ and the kcat/Km [2] is reported as 1.3 ×10⁴ /M/s.

For `CC(C)(O/N=C(\C(=O)N[C@@H]1C(=O)N2C(C(=O)[O-])=C(C[n+]3ccccc3)CS[C@H]12)c1csc(N)n1)C(=O)O`, the Km [1] was greater than 561 µM, the kcat [1] was greater than 160 s⁻¹ and the kcat/Km [2] was 2.9 ×10⁵ /M/s.

In the case of `CO/N=C(\C(=O)N[C@@H]1C(=O)N2C(C(=O)[O-])=C(C[N+]3(C)CCCC3)CS[C@H]12)c1csc(N)n1`, the kcat/Km (Bradyrhizobium japonicum) is reported as 2 ×10² /M/s.

`C[C@@H](O)[C@H]1C(=O)N2C(C(=O)O)=C([C@H]3CCCO3)S[C@H]12` gave a Km [1] of 120 µM, a kcat [1] of 5 s⁻¹ and a kcat/Km [2] of 4.4 ×10⁴ /M/s. It also gave a kcat/Km (Bradyrhizobium japonicum) of 6.8 ×10³ /M/s.

Work on `CO/N=C(\C(=O)N[C@@H]1C(=O)N2C(C(=O)O)=C(CSc3nc(=O)c(O)nn3C)CS[C@H]12)c1csc(N)n1` yielded a Km [1] of 130 µM, a kcat [1] of 13 s⁻¹ and a kcat/Km [2] of 9.9 ×10⁴ /M/s. For the same compound, the kcat/Km (Bradyrhizobium japonicum) was 9.6 ×10⁴ /M/s.

`CO/N=C(\C(=O)N[C@@H]1C(=O)N2C(C(=O)O)=C(COC(C)=O)CS[C@H]12)c1csc(N)n1` showed a Km [1] of 160 µM, a kcat [1] of 250 s⁻¹ and a kcat/Km [2] of 1.5 ×10⁶ /M/s. The kcat/Km (Bradyrhizobium japonicum) was 1.4 ×10⁵ /M/s.

Compound `CCN1CCN(C(=O)N[C@@H](C(=O)N[C@@H]2C(=O)N3[C@@H]2SC(C)(C)[C@@H]3C(=O)O)c2ccccc2)C(=O)C1=O` has a Km [1] of 340 µM, a kcat [1] of 9 s⁻¹ and a kcat/Km [2] of 2.6 ×10⁴ /M/s. The kcat/Km (Bradyrhizobium japonicum) was 6.7 ×10⁴ /M/s.

`C[C@@H](O)[C@H]1C(=O)N2C(C(=O)O)=C(SCCNC=N)C[C@H]12` was tested, and the kcat/Km (Bradyrhizobium japonicum) was 6 ×10⁴ /M/s.

Compound `CO[C@@]1(NC(=O)Cc2cccs2)C(=O)N2C(C(=O)O)=C(COC(N)=O)CS[C@@H]21` has a Km [1] greater than 1570 µM, a kcat [1] greater than 7 s⁻¹ and a kcat/Km [2] of 4.7 ×10³ /M/s. For the same compound, the kcat/Km (Bradyrhizobium japonicum) was 7.1 ×10⁴ /M/s.

`CO/N=C(\C(=O)N[C@@H]1C(=O)N2C(C(=O)O)=C(COC(N)=O)CS[C@H]12)c1ccco1` was tested, and the Km [1] was 110 µM, the kcat [1] was 400 s⁻¹ and the kcat/Km [2] was 3.6 ×10⁶ /M/s. It also gave a kcat/Km (Bradyrhizobium japonicum) of 5 ×10⁵ /M/s.

`CC(=O)OCC1=C(C(=O)O)N2C(=O)[C@@H](NC(=O)Cc3cccs3)[C@H]2SC1` was tested, and the Km [1] was 200 µM, the kcat [1] was 240 s⁻¹ and the kcat/Km [2] was 1.2 ×10⁶ /M/s.

Work on `CC1(C)S[C@@H]2[C@H](NC(=O)[C@H](N)c3ccccc3)C(=O)N2[C@H]1C(=O)O` yielded a Km [1] of 1600 µM, a kcat [1] of 5 s⁻¹ and a kcat/Km [2] of 3.2 ×10³ /M/s. The kcat/Km (Bradyrhizobium japonicum) was 1.9 ×10⁴ /M/s.

`CC1(C)S[C@@H]2[C@H](NC(=O)Cc3ccccc3)C(=O)N2[C@H]1C(=O)O` was tested, and the Km [1] was 200 µM, the kcat [1] was 2 s⁻¹ and the kcat/Km [2] was 9.2 ×10³ /M/s. For the same compound, the kcat/Km (Bradyrhizobium japonicum) was 1.3 ×10⁵ /M/s.

Source: ChEMBL document CHEMBL1275443, “Functional diversity among metallo-beta-lactamases: characterization of the CAR-1 enzyme of Erwinia carotovora” (2008)
